Assay results taken from ChEMBL document CHEMBL1128204, “Novel non-nucleoside inhibitors of human immunodeficiency virus type 1 (HIV-1) reverse transcriptase. 4. 2-Substituted dipyridodiazepinones as potent inhibitors of both wild-type and cysteine-181 HIV-1 reverse transcriptase enzymes” (J Med Chem, 1995).

Key:
C8166 = assay: Inhibitory concentration against cell culture of Human T-cell line c8166 infected with HIV-1 IIIB strain was determined; type: functional, cell-based
[1] = molecular target: Human immunodeficiency virus type 1 reverse transcriptase (Human immunodeficiency virus 1, UniProt Q72547, E138K); assay: Inhibitory concentration against mutant reverse transcriptase of E138K was determined which is in turn resistant to TSAO
Method in brief: (§1)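 The enzyme was either p66/p51 heterodimer purified to near homogeneity or crude E. coli lysate containing the mutant RT. Inhibitory concentration was measured in an RT enzyme assay.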

[2] = molecular target: Human immunodeficiency virus type 1 reverse transcriptase (Human immunodeficiency virus 1, UniProt Q72547, P236L); assay: Inhibitory concentration against mutant reverse transcriptase of P236L was determined which is in turn resistant to BHAP; method in brief: as §1
[3] = molecular target: Human immunodeficiency virus type 1 reverse transcriptase (Human immunodeficiency virus 1, UniProt Q72547, K103N); assay: Inhibitory concentration against mutant reverse transcriptase of K103N was determined which is in turn resistant to pyridinones; method in brief: as §1
[4] = molecular target: Human immunodeficiency virus type 1 reverse transcriptase (Human immunodeficiency virus 1, UniProt Q72547, L100I); assay: Inhibitory concentration against mutant reverse transcriptase of L100I was determined which is in turn resistant TIBO; method in brief: as §1
[5] = molecular target: Human immunodeficiency virus type 1 reverse transcriptase (Human immunodeficiency virus 1, UniProt Q72547, Y181C); assay: Inhibitory activity against HIV-1 Y181C Reverse transcriptase (RT); method in brief: as §1
[6] = molecular target: Human immunodeficiency virus type 1 reverse transcriptase (Human immunodeficiency virus 1, UniProt Q72547); assay: Inhibitory concentration against HIV-1 wild type Reverse transcriptase (RT)

Compound	IC50 [5] [µM]	IC50 [6] [µM]	further results
CCN1c2ncccc2C(=O)N(C)c2ccc(-c3cn[nH]c3)nc21	0.06	0.02	IC50 (C8166): 0.04 µM; IC50 [1]: 0.05 µM; IC50 [2]: 0.13 µM; IC50 [3]: 0.08 µM; IC50 [4]: 2.5 µM
CCN1c2ncccc2C(=O)N(C)c2ccc(N3CCCC3)nc21	3.8	0.02	
CCN1c2ncccc2C(=O)N(C)c2ccc(OC)nc21	0.6	0.04	
CCN1c2ncccc2C(=O)N(C)c2ccc(-c3ccc(OC)cc3)nc21	3.2	1.4	
CCN1c2ncccc2C(=O)N(C)c2ccc(-c3cnco3)nc21	0.56	0.11	
Cc1cc(Cl)nc2c1NC(=O)c1cccnc1N2C1CC1	0.78	0.02	
CCN1c2ncccc2C(=O)Nc2c(C)cc(NCCCO)nc21	> 1	0.09	
CCN1c2ncccc2C(=O)N(C)c2ccc(NC)nc21	0.71	0.19	
CCN1c2ncccc2C(=O)Nc2c(C)cc(C(C)C)nc21	> 1	1	
CCN1c2ncccc2C(=O)N(C)c2ccc(-c3cncs3)nc21	1.1	0.38	
CCN1c2ncccc2C(=O)N(C)c2ccc(-c3ccoc3)nc21	0.11	0.04	
CCN1c2ncccc2C(=O)Nc2c(C)cc(C(C)(C)C)nc21	> 1	> 1	
CCN1c2ncccc2C(=O)N(C)c2ccc(=O)[nH]c21	> 1	0.47	
CCN1c2ncccc2C(=O)N(C)c2ccc(/C=C/C(N)=O)nc21	2.4	0.25	
CCN1c2ncccc2C(=O)N(C)c2ccc(-c3ccc(OC)nc3)nc21	3	1.2	
CCN1c2ncccc2C(=O)N(C)c2ccc(-c3cccc(O)c3)nc21	0.18	0.1	
CN1C(=O)c2cccnc2N(C2CC2)c2nc(-c3cccnc3)ccc21	0.44	0.18	
CCN1c2ncccc2C(=O)Nc2c(C)cc(NCCO)nc21	> 1	0.09	
CCNc1ccc2c(n1)N(CC)c1ncccc1C(=O)N2C	1.3	0.23	
CCN1c2ncccc2C(=O)N(C)c2ccc(-c3ccsc3)nc21	0.3	0.1	
CCN1c2ncccc2C(=O)Nc2c(C)cc(N(C)CCO)nc21	> 1	0.01	
CCN1c2ncccc2C(=O)Nc2c(C)cc(Cl)nc21	0.8	0.01	
CN1C(=O)c2cccnc2N(C2CC2)c2nc(Cl)ccc21	0.92		

Compound	IC50 [5] [µM]	IC50 [6] [µM]	further results
CCN1c2ncccc2C(=O)N(C)c2ccc(C)nc21	1.2	0.12	
CCN1c2ncccc2C(=O)Nc2c(C)cc(C)nc21	> 1	0.02	
CCN1c2ncccc2C(=O)N(C)c2cccnc21	2.2		
CCN1c2ncccc2C(=O)N(C)c2ccc(-c3cc[nH]n3)nc21	0.29	0.39	
CCN1c2ncccc2C(=O)N(C)c2ccc(N(C)C)nc21	0.77	0.07	
CCN1c2ncccc2C(=O)N(C)c2ccc(-n3cccn3)nc21	0.56	0.31	
CCN1c2ncccc2C(=O)N(C)c2ccc(-c3ccc(N)nc3)nc21	0.26	0.05	IC50 (C8166): 0.24 µM; IC50 [1]: 0.02 µM; IC50 [2]: 0.04 µM; IC50 [3]: 0.41 µM; IC50 [4]: 0.24 µM
CCN1c2ncccc2C(=O)N(C)c2ccc(-c3cnc[nH]3)nc21	0.74	3.7	
CCN1c2ncccc2C(=O)N(C)c2ccc(-c3cccc(OC)c3)nc21	0.21	0.15	
CCN1c2ncccc2C(=O)N(C)c2ccc(N3CCOCC3)nc21	> 1	0.4	
C#Cc1ccc2c(n1)N(CC)c1ncccc1C(=O)N2C	0.42	0.14	
CCN1c2ncccc2C(=O)N(C)c2ccc(-c3ccc(O)nc3)nc21	> 1	1.1	
CCN1c2ncccc2C(=O)N(C)c2ccc(-n3cccc3)nc21	0.21	0.09	
CN1C(=O)c2cccnc2N(C2CC2)c2nc(-c3ccncc3)ccc21	0.32	0.15	
CCN1c2ncccc2C(=O)N(C)c2ccc(Cl)nc21	0.21	0.08	IC50 (C8166): 0.16 µM; IC50 [1]: 0.12 µM; IC50 [2]: 0.02 µM; IC50 [3]: 1.1 µM
CCN1c2ncccc2C(=O)N(C)c2ccc(N3CCCCC3)nc21	> 1	0.3	
COc1ccc2c(n1)N(C1CC1)c1ncccc1C(=O)N2C	1.1	0.12	
CCN1c2ncccc2C(=O)N(C)c2ccc(-c3ccc[nH]3)nc21	0.07	0.07	
CCN1c2ncccc2C(=O)N(C)c2ccc(N3CC=CC3)nc21	0.64	0.03	
Cc1cc(C)c2c(n1)N(C1CC1)c1ncccc1C(=O)N2	1.2	0.07	
CCN1c2ncccc2C(=O)N(C)c2ccc(-c3cccc(N)c3)nc21	0.56		
CCN1c2ncccc2C(=O)N(C)c2ccc(-c3ccccc3OC)nc21	2.5	0.82	
CCN1c2ncccc2C(=O)N(C)c2ccc(-c3cccs3)nc21	0.42	0.14	

Compound	IC50 [5] [µM]	IC50 [6] [µM]	further results
CCN1c2ncccc2C(=O)Nc2c(C)cc(SC)nc21	> 1	0.02	
CCN1c2ncccc2C(=O)N(C)c2ccc(-c3ccc(N)cc3)nc21	0.12	0.04	IC50 (C8166): 0.55 µM; IC50 [1]: 0.06 µM; IC50 [2]: 0.26 µM; IC50 [3]: 0.26 µM; IC50 [4]: 0.57 µM
C/C=C/Nc1ccc2c(n1)N(CC)c1ncccc1C(=O)N2C	> 1	0.39	
CCN1c2ncccc2C(=O)N(C)c2ccc(-c3ccc(O)cc3)nc21	0.27	0.07	IC50 (C8166): 0.3 µM; IC50 [1]: 0.06 µM; IC50 [2]: 0.001 µM; IC50 [3]: 0.01 µM; IC50 [4]: 0.5 µM
CCc1cc(C)c2c(n1)N(CC)c1ncccc1C(=O)N2	1.7	0.09	
CCN1c2ncccc2C(=O)N(C)c2ccc(/C=C/C(=O)OC)nc21	0.67	0.18	
CCN1c2ncccc2C(=O)Nc2c(C)cc(F)nc21	0.85	0.02	
CCN1c2ncccc2C(=O)N(C)c2ccc(-c3ccco3)nc21	0.16	0.11	
CCN1c2ncccc2C(=O)N(C)c2ccc(-c3ccccn3)nc21	1.6	0.18	
CCN1c2ncccc2C(=O)N(C)c2ccc(-c3ncco3)nc21	0.82	0.22	
CCN1c2ncccc2C(=O)N(C)c2ccc(-c3ccccc3)nc21	1.4	0.23	
CCN1c2ncccc2C(=O)N(C)c2ccc(-c3ncc[nH]3)nc21	0.19	0.13	
CCN1c2ncccc2C(=O)Nc2c(C)ccnc21	1.8	0.04	
CN1C(=O)c2cccnc2N(C2CC2)c2nc(-c3cn[nH]c3)ccc21	0.05	0.06	IC50 (C8166): 0.12 µM; IC50 [1]: 0.46 µM; IC50 [2]: 0.34 µM; IC50 [3]: 0.42 µM; IC50 [4]: 1.5 µM
CN1C(=O)c2cccnc2N(C2CC2)c2nc(Br)ccc21	2.1	0.03	
CN1C(=O)c2cccnc2N(C2CC2)c2nc(-c3cc[nH]c3)ccc21	0.06	0.05	
CCN1c2ncccc2C(=O)N(C)c2ccc(-c3cc[nH]c3)nc21	0.04	0.03	IC50 (C8166): 0.04 µM; IC50 [1]: 0.07 µM; IC50 [2]: 0.13 µM; IC50 [3]: 0.05 µM; IC50 [4]: 0.41 µM
CCN1c2ncccc2C(=O)N(C)c2ccc(N)nc21	> 1	> 1	
Cc1ccnc2c1NC(=O)c1cccnc1N2C1CC1 [NEVIRAPINE]			IC50 (C8166): 0.04 µM
CCN1c2ncccc2C(=O)N(C)c2ccc(-c3nccs3)nc21	0.24	0.1	
CCN1c2ncccc2C(=O)Nc2c(C)cc(N3CCC(O)C3)nc21 (stereo unspecified)	> 1	0.04	
CCN1c2ncccc2C(=O)Nc2c(C)cc(N3CCSCC3)nc21	> 1	0.15	
